One data set has as its system Cryptococcus neoformans. Kind of data set: Antifungal activity against Cryptococcus neoformans ATCC 24067 after 48 to 72 hrs by broth microdilution method. The data set is classed as functional. The gist of the method:
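CLSI M27-A3 broth microdilution. Isolates subcultured twice on SDA, 48 h at 35°C. Saline suspension adjusted to 70% transmittance at 530 nm, then diluted to 1-5 x10^3 cells/mL in RPMI with L-glutamine, 0.165 M MOPS, pH 7.0. Compounds in DMSO, tested at […]. 35°C for 48-72 h. MIC read visually as the lowest concentration giving an optically clear well.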
For orientation: Dilution methods test growth across graded concentrations, often in twofold steps.

The nature of data set [1]: Cytotoxicity against C57BL/6 mouse peritoneal macrophages assessed as cell viability measured after 48 hrs by MTT assay. The format is cell-based. Conditions: C57BL/6, Peritoneal macrophage cell. The gist of the method: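 Thioglycollate-elicited peritoneal macrophages from male C57BL/6 mice, 6–8 weeks old, in RPMI with 10% FBS. Seeded 1 x 10^5 cells/well, pre-incubated 24 h at 37°C. Exposed 48 h at 37°C, 5% CO2, to eight nonserial dilutions from 100 to 0.0128 µM, with 0.5% DMSO control. MTT read-out, % inhibition versus DMSO control. IC50 reported as median with 95% CI. Triplicate, two independent experiments.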
For orientation: Tetrazolium assays rely on reduction of a dye to a coloured formazan, in cell work by metabolically active cells.

For the next data set, the system named is Vero. As to the kind of experiment: Cytotoxicity against African green monkey Vero cells assessed as cell viability measured after 48 hrs by MTT assay. To be noted: Chlorocebus sabaeus. The format is cell-based. The gist of the method: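 VERO cells in D-MEM with 5% FBS, used up to 20 passages. Seeded 1 x 10^4 cells/well, pre-incubated 24 h at 37°C. Exposed 48 h at 37°C, 5% CO2, to eight nonserial dilutions from 100 to 0.0128 µM, with 0.5% DMSO control. MTT reduction read-out, corrected for background and blank. IC50 reported as median with 95% CI. Triplicate, two independent experiments.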

Data set [2] can be described thus: Selectivity index, ratio of IC50 for C57BL/6 mouse peritoneal macrophages to MIC for Cryptococcus neoformans ATCC 24067. In short, it runs like this:
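SI = IC50/MIC. Thioglycollate-elicited peritoneal macrophages from C57BL/6 mice are seeded at 1 x 10^5/well. They are exposed for 48 h at 37°C to eight concentrations from 100 to 0.0128 µM. Viability read by MTT versus 0.5% DMSO control, triplicate in two experiments.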

Data set [3] is described as follows: Selectivity index, ratio of IC50 for African green monkey Vero cells to MIC for Cryptococcus neoformans ATCC 24067. The format is toxicity, cell-based.

Structures are written as SMILES. pIC50: −log10 of the molar value. ≈ marks a conversion by molar mass, not a printed value.

One may read the MIC as the smallest concentration in the dilution series that meets the test's criterion for growth inhibition. Take `COc1ccc(-c2csc(N/N=C/c3ccc(C)cc3)n2)cc1`: the minimal inhibitory concentration (MIC) in the data set on Cryptococcus neoformans was > 250 µM.
On the same count and under the same terms, the value for `COc1ccc(-c2csc(N/N=C/c3ccncc3)n2)cc1` was > 250 µM; that for `CN(C)c1ccc(/C=N/Nc2nc(-c3ccccc3)cs2)cc1` was > 250 µM.
By pIC50 is commonly meant the negative decadic logarithm of the IC50, by convention in mol/L. Take `Clc1ccc(-c2csc(N/N=C3\CCCC\C3=C/c3ccccc3)n2)cc1`: the pIC50 (in data set [1]; in the data set with Vero) was < 4.00 in each case. The Ratio in data set [2] was found to be 12.8. Also, in the data set on Cryptococcus neoformans, the MIC amounted to 7.8 µM (≈ 3.07 µg/mL). Besides, the selectivity ratio in data set [3] stood at 12.8.
Turning to `COc1ccc(-c2csc(N/N=C/c3ccccc3)n2)cc1`, the minimum inhibitory concentration (MIC) against Cryptococcus neoformans was > 250 µM.
Turning to `COc1ccc(-c2csc(N/N=C3\CCCC\C3=C/c3ccccc3)n2)cc1`, the pIC50 (in data set [1]; in the data set on Vero) was < 4.00 each time. In data set [2], the Ratio stood at 12.8. For the same compound, the minimum inhibitory concentration (MIC) in the data set with Cryptococcus neoformans stood at 7.8 µM (≈ 3.04 µg/mL). Moreover, in data set [3], the selectivity ratio was 12.8.
As for `COc1ccc(/C=N/Nc2nc(-c3ccc(Cl)cc3)cs2)cc1OC`, the pIC50 (in data set [1]; with Vero) was < 4.00 each time. Moreover, the Ratio in data set [2] is given as 6.41. The compound also came in with a minimum inhibitory concentration (MIC) in the data set on Cryptococcus neoformans of 15.6 µM (≈ 5.83 µg/mL). Besides, the selectivity ratio in data set [3] came to 6.41.
On to `COc1ccc(-c2csc(N/N=C/c3ccc(N(C)C)cc3)n2)cc1`, for which the MIC with Cryptococcus neoformans is > 250 µM.
`C(=C1/CCCC/C1=N\Nc1nc(-c2ccccc2)cs1)/c1ccccc1`: the pIC50 (in data set [1]; with Vero) was < 4.00 in each case. For the same compound, in data set [2], the Ratio is reported as 6.41. For the same compound, the MIC against Cryptococcus neoformans is 15.6 µM (≈ 5.61 µg/mL). In addition, in data set [3], the selectivity ratio turned out to be 6.41.

The values above are taken from ChEMBL document CHEMBL3616437, “Thiazole compounds with activity against Cryptococcus gattii and Cryptococcus neoformans in vitro” (Eur J Med Chem, 2015).
